Bioassay records (PubChem)
Only some compounds are listed: those with a hit (about 5.1% of all), similar ones and a draw of the others.
STAT3 inh = STAT3 signaling inhibition; inhibition, % at 5.5 µM; hit rate 0.89% among 190,000; AID 862; U3A cells, IL-6 STAT3-luciferase reporter, luminescence; host cell line lacks STAT1;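 active = inhibition above the mean inhibition across all screened compounds plus 3 SD, cut at about 44% in these data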;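 also: 0% = DMSO only wells and 100% = 100 µM nifuroxazide control wells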
NF-kB neuron act = compounds increasing NF-kB expression in human neuronal cells. NF-kB reporter expression; active compounds read high. fold change at 12.5 µM. hit rate 1.6% among 190,000; in the data active = fold change above about 3.3
STAT3 act = increases IL-6 driven STAT3 reporter signal; activation (% of control), % at 5.6 µM; AID 871; U3A cells, IL-6 STAT3-luciferase reporter, luminescence; 100% = signal with IL-6 EC80 alone; hit rate 0.91% among 190,000;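 active = activation above the screen-wide mean of compound activation plus 3 SD, cut at about 130% in these data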;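 also: 0% = background luminescence of wells with medium and substrate only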
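Material: STAT1-lacking human U3A cells, STAT3 luciferase reporter | Benchmarks: IL-6-only wells as 100% reference | Probe or stimulus: IL-6 (33 ng/mL) | Timing: Compound 1 h, then IL-6 6 h at 37 °C | Detection: Luminescence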
STAT1 activator = activators of IFN-gamma induced STAT1 signaling; NIH 3T3 STAT1-luciferase reporter, luminescence; 100% = IFN-gamma alone, no compound; activation (% of control), % at 5.5 µM; hit rate 2.6% among 200,000; AID 932;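 active = activation above the screen-wide mean activation plus 3 SD, cut at about 130% in these data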;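 also: raw ratio to IFN-gamma control signal so 100% means no change and 0% no light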
APP 5'UTR act = activates APP 5'UTR luciferase reporter; activation, % at 2 µM; SH-SY5Y APP 5'UTR luciferase reporter, luminescence; zero percent = DMSO vehicle wells; AID 1276; hit rate 1% among 190,000;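 active = activation above a set limit, based on mean plus 3 SD of controls, cut at about 140% in these data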
STAT1 inh = reduces IFN-gamma driven STAT1 reporter signal. NIH 3T3 STAT1-luciferase reporter, luminescence. hit rate 0.35% among 200,000. inhibition, % at 5.5 µM. AID 920;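 active = inhibition above a set limit, the mean inhibition across all tested compounds plus 3 SD, cut at about 34% in these data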;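 also: 0% = IFN-gamma with DMSO and 100% = IFN-gamma with 300 µM nifuroxazide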
Numbers without * were called inactive; . = no result shown.

SMILES	STAT3 inh	NF-kB neuron act	STAT3 act	STAT1 activator	APP 5'UTR act	STAT1 inh
CSc1ccccc1-c1nnc(-c2ccc(Cl)cc2Cl)o1	16	2.9	93	122	6	-25
C#CCOCCOCCOCCNc1nc(N2CCN(C(=O)[C@H](CCC(=O)O)n3cc(C(N)Cc4ccc(O)cc4)nn3)CC2)nc(N2CCN(C(=O)[C@H](CCC(=O)O)n3cc(C(N)CC(C)C)nn3)CC2)n1 (some centres undefined)	.	1.3	.	93	5	9
O=[N+]([O-])c1cc(S(=O)(=O)N2CCCCCC2)ccc1F	20	0.73	86	82	-27	19
Cc1cccc(NC(=O)Nc2ccc([N+](=O)[O-])cc2)n1	12	1.1	90	134*	15	-36
COc1cccc(C(=O)NCC(=O)OCC(=O)c2ccccc2)c1	-10	1.1	111	150*	3	-57
Cc1ccc(-n2nc(C)cc2Nc2ncc(Cl)cc2Cl)cc1	-48	1	135*	96	-29	4
COc1cccc(-c2nnc(-c3ccco3)o2)c1	9	3	96	144*	109	-50
NC(=O)c1cc2ccccc2o/c1=N\NC(=O)c1ccncc1	1	0.95	104	111	17	-10
CCOC(=O)C1=C(Nc2ccccc2)CC(C)(O)C(C(=O)OCC)C1c1ccccc1 (centres undefined)	0	0.98	101	96	18	5
Cc1ccc(-c2nc(N/N=C/c3ccncc3)c3ccccc3n2)cc1	90*	2.4	25	29	31	78*
CC(OC(=O)CCCN1C(=O)c2ccccc2C1=O)C(=O)Nc1ncc(Cl)cc1Cl (centres undefined)	11	1.5	94	93	-7	8
Nc1ccc2oc(-c3cccs3)nc2c1	15	2.4	89	149*	85	-54
S=c1[nH]nc(Cc2ccccc2)n1-c1ccccc1	7	1	99	97	-9	3
Cc1cc(NC(=O)c2ccccc2)sc1C	17	5.3*	92	131*	154*	-34
O=C(OCC(=O)c1c[nH]c2ccccc12)c1ccc([N+](=O)[O-])s1	-34	.	135*	87	2	13
C/C(=C\C(=O)c1ccc(C)cc1)Nc1cccc(O)c1	24	1.4	80	101	157*	-1
COC(=O)Cc1ccc(NC(=O)c2ccc(C(C)(C)C)cc2)cc1	85*	0.54	30	58	-84	44*
C#CCSc1nnc(-c2ccc(OC)cc2)o1	14	3	89	134*	35	-38
CCc1ccc(NC(=O)c2cc(-c3ccco3)on2)cc1	7	2.6	94	130*	-6	-32
Cn1c(SCC(=O)NCc2ccc(F)cc2)nc2c([nH]c3ccccc32)c1=O	-26	0.84	133*	84	4	18
O=C(CSc1cccc[n+]1[O-])N1CCCCCC1	-4	1.1	105	104	-1	-4
NC(=O)C1CCN(c2nc(-c3ccc(Br)cc3)cs2)CC1	10	1.8	95	131*	54	-35
O=C(/C=C/c1ccco1)N1CCCC(c2ccccc2)C1 (centres undefined)	6	1.8	97	109	17	-12
COc1cc(NC(=O)CN2CCN(c3ccccc3)CC2)c(C)cc1[N+](=O)[O-]	7	1.3	94	86	-15	16
Cn1nnc2cc(C(=O)NCc3ccc4c(c3)OCO4)ccc21	0	1.3	102	101	4	-1
SMILES	STAT3 inh	NF-kB neuron act	STAT3 act	STAT1 activator	APP 5'UTR act	STAT1 inh
O=C(O)CNS(=O)(=O)c1ccc(Br)s1	-2	1.2	107	98	-7	3
Cc1[nH]c2ccccc2c1/C=N/NC(=O)Nc1ccccc1	-49	1.1	148*	131*	49	-31
CN1CCN(CC(=O)Nc2ccccc2[N+](=O)[O-])CC1	-6	5.5*	104	105	10	-5
CN(C)S(=O)(=O)Nc1ccccc1C(N)=O	4	1.5	98	102	-3	-2
Cc1nc2c3cnn(-c4ccc(C)c(C)c4)c3ncn2n1	8	4.3*	99	148*	.	-53
CCN1C(=O)/C(=C\c2ccc(-c3ccc([N+](=O)[O-])cc3OC)o2)SC1=Nc1cccc(C(=O)O)c1	2	0.97	102	96	-3	1
Cc1cc(C(=O)Cn2nc(C(=O)O)c3ccccc3c2=O)c(C)n1CC(F)(F)F	-11	1.6	111	142*	-8	-44
COc1ccc(NC(=O)COC(=O)c2c(C)noc2C)c(OC)c1	10	1	93	109	-9	-9
CCn1nc(C)cc1C(=O)N1CCc2c([nH]c3ccccc23)C1c1cc(F)ccc1F (centres undefined)	-49	2.1	150*	137*	41	-44
CCCCOc1ccc(-c2ncc(Cl)cn2)cc1	14	3.7*	91	122	12	-24
N#C/C(=C(/O)COC(=O)c1ccc(Cl)c(S(=O)(=O)N2CCOCC2)c1)c1nc2ccccc2[nH]1	4	0.8	98	95	11	5
OCCN(/C=N/c1nc(-c2ccc(Br)cc2)cs1)CCO	11	1.8	96	116	42	-17
CC(C)c1ccccc1NC(=S)NC1CCN(Cc2ccccc2)CC1	6	1.4	99	102	8	-2
Cc1ccc(C(=O)Nc2ccccc2N2CCCCC2)cc1[N+](=O)[O-]	4	1.3	100	99	-7	1
O=C(/C=C/Nc1ccc(F)cc1)c1ccco1	29	5.1*	77	127	146*	-24
COc1ccc(-c2cc(C(=O)NC(Cc3cc4ccccc4[nH]3)C(=O)O)c(C)o2)cc1OC (centres undefined)	-20	1.4	122	108	-8	-11
COc1ccc(C2C(C(=O)c3ccco3)=C(O)C(=O)N2c2nnc(C)s2)cc1 (centres undefined)	4	1.1	99	99	33	1
CC(C)n1cnc2cc(NCc3nc4ccccc4n3C)ccc21	-4	1.2	107	150*	186*	-55
COc1ccc2[nH]c(-c3ccc(C)cc3)cc(=O)c2c1	40	4.2*	65	124	109	-27
COc1ccc(-n2ncc3c(NCc4cccs4)ncnc32)cc1	-15	3.1	117	150*	101	-54
C=CCn1c(SCC#N)nc2c(c1=O)C(C)(C)Cc1ccccc1-2	9	0.75	98	98	-1	4
CCC(C(=O)OC)n1cnc2c(cnn2-c2ccc(Cl)cc2)c1=O (centres undefined)	10	1.2	96	102	-1	-3
[O-]/[N+](=C\c1ccncc1)c1ccc(Br)cc1	2	4.5*	101	122	95	-24
COc1ccc(N=C2NC(=O)/C(=C\c3ccco3)S2)cc1	9	2	98	104	31	-7
O=C(CCCN1C(=O)/C(=C/c2cccc(Br)c2)SC1=S)Nc1cccnc1	8	3.4*	98	92	-3	7
O=C(O)C(=O)Cc1c[nH]c2ccccc12	-23	1.2	133*	91	3	10
